Measured values pooled from the literature.
Each line is one published result; the experiments were not run side by side.
Organism: Staphylococcus aureus
Effect on: microbial growth

Compound	assay	system	conditions	MIC
Cc1[nH]c(C(=O)Nc2ccc(C(=O)NCC(=O)O)cc2N2CC[C@@H](N)C2)c(Cl)c1Cl.Cl	broth dilution	ATCC29213	–	> 32 µg/mL
C[C@@H]1O[C@@H](OC[C@H]2O[C@@H](Oc3c(-c4ccc(OCCO)c(OCCO)c4)oc4cc(OCCO)cc(O)c4c3=O)[C@H](O)[C@@H](O)[C@@H]2O)[C@H](O)[C@H](O)[C@H]1O	broth dilution	–	16 h	> 1020 µg/mL
Cc1ccccc1NC(=O)C=Cc1ccc(O)c(O)c1	broth dilution	FDA209	–	8 µg/mL
CC(O)CSc1nnc(-c2ccccc2)n1-c1ccccc1 (centres unmarked)	–	–	–	2000 µg/mL
CC(C)NCC(COc1cccc2ccccc12)OC(=O)C=Cc1ccc(O)c(O)c1 (centres unmarked)	broth dilution	FDA209	–	32 µg/mL
CN[C@H](CC(C)C)C(=O)N[C@H]1C(=O)N[C@@H](CC(N)=O)C(=O)N[C@H]2C(=O)N[C@H]3C(=O)N[C@H](C(=O)N[C@H](C(=O)O)c4cc(O)cc(O)c4-c4cc3ccc4O)[C@H](O)c3ccc(c(Cl)c3)Oc3cc2cc(c3O[C@@H]2O[C@H](CO)[C@@H](O)[C@H](O)[C@H]2O[C@H]2C[C@](C)(N)[C@H](O)[C@H](C)O2)Oc2ccc(cc2Cl)[C@H]1O	–	ATCC29213 MSSA	–	0.67 µM
CC(C)(C)OC(=O)N1CCN(c2cc(C(=O)NCC(=O)O)ccc2NC(=O)c2cc(Br)c(Br)[nH]2)CC1	broth dilution	ATCC29213	–	> 32 µg/mL
O=C(OC[C@H]1O[C@@H](OC(=O)c2cc(O)c(O)c(O)c2)[C@H](OC(=O)c2cc(O)c(O)c(O)c2)[C@@H](OC(=O)c2cc(O)c(O)c(O)c2)[C@@H]1OC(=O)c1cc(O)c(O)c(O)c1)c1cc(O)c(O)c(O)c1	broth dilution	–	16 h	100 µg/mL
Cc1[nH]c(C(=O)Nc2ccc(C(=O)NCC(=O)O)cc2N2CCN(C(=O)OC(C)(C)C)CC2)c(Cl)c1Cl	broth dilution	ATCC29213	–	> 32 µg/mL
C=C/C=C(\C)CC[C@@H]1C[C@@H](O)CC(=O)O1	broth dilution	ATCC6538P	–	256 µg/mL
Cc1nn(-c2ccccc2)c2c1C(c1ccc(Cl)cc1)N(C(=O)c1ccncc1)N2 (centres unmarked)	–	MTCC96	24 h	> 100 µg/mL
CC(O)CSc1nnc(Cn2cnc3c2c(=O)n(C)c(=O)n3C)n1-c1ccccc1 (centres unmarked)	–	–	–	9000 µg/mL
O=C(C=Cc1ccc(O)c(O)c1)Oc1cccc2cccnc12	broth dilution	FDA209	–	8 µg/mL
Cc1[nH]c(C(=O)Nc2ccc(C(=O)NCC(=O)O)cc2N2CC[C@@H](NC(=O)OC(C)(C)C)C2)c(Cl)c1Cl	broth dilution	ATCC29213	–	> 32 µg/mL
O=C(N[C@H](CO)[C@H](O)c1ccc([N+](=O)[O-])cc1)C(Cl)Cl	–	–	24 h	5 to 10 µM
Cl.O=C(O)CNC(=O)c1ccc(NC(=O)c2cc(Br)c(Br)[nH]2)c(N2CCNCC2)c1	broth dilution	ATCC29213	–	> 32 µg/mL
Cc1ccc(-c2nnc(SCC(C)O)n2-c2ccccc2)cc1 (centres unmarked)	–	–	–	3500 µg/mL
COc1ccc(C2c3c(C)nn(-c4ccccc4)c3NN2C(=O)c2ccncc2)cc1 (centres unmarked)	–	MTCC96	24 h	64 µg/mL
Cl.N[C@@H]1CCN(c2cc(C(=O)NCC(=O)O)ccc2NC(=O)c2cc(Br)c(Br)[nH]2)C1	broth dilution	ATCC29213	–	> 32 µg/mL
O=C(C=Cc1ccc(O)c(O)c1)OCCc1ccccc1	broth dilution	FDA209	–	16 µg/mL
Cc1nn(-c2ccccc2)c2c1C(c1ccc([N+](=O)[O-])cc1)N(C(=O)c1ccncc1)N2 (centres unmarked)	–	MTCC96	24 h	64 µg/mL
O=C(C=Cc1ccc(O)c(O)c1)OCc1ccccc1	broth dilution	FDA209	–	8 µg/mL
Cc1nn(-c2ccccc2)c2c1C(c1ccc(N(C)C)cc1)N(C(=O)c1ccncc1)N2 (centres unmarked)	–	MTCC96	24 h	8 µg/mL
O=c1c(O[C@@H]2O[C@H](CO)[C@@H](O)[C@H](O)[C@H]2O)c(-c2ccc(O)c(O)c2)oc2cc(O)cc(O)c12	broth dilution	–	16 h	> 100 µg/mL
O=C(O)c1cn(C2CC2)c2cc(N3CCNCC3)c(F)cc2c1=O	–	MTCC96	24 h	0.12 µg/mL
CC(C)(C)OC(=O)N[C@@H]1CCN(c2cc(C(=O)NCC(=O)O)ccc2NC(=O)c2cc(Br)c(Br)[nH]2)C1	broth dilution	ATCC29213	–	> 32 µg/mL
